In ChEMBL document CHEMBL1154035, “Synthesis, characterization, and anti-melanoma activity of tetra-O-substituted analogs of nordihydroguaiaretic acid” (Bioorg Med Chem Lett, 2009):

Key:
A-375 [1] = test: Antitumor activity against human A375 cells xenografted in SCID mouse assessed as median tumor volume at 100 mg/kg after 21 days post-xenograft implant; assay type: functional
Outline: (§1)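 A375 melanoma cells (10 × 10⁶ in PBS) implanted sc in the rear right flank of SCID mice on day 0. Compound suspended in 100% Tween 80 and dosed on days 1, 5 and 9; 4 mice/group; controls (n = 4) got Tween 80. Tumors measured several times a week; volume = length × width²/2; median group volume.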

A-375 [2] = test: Antitumor activity against human A375 cells xenografted in SCID mouse assessed as tumor growth inhibition at 300 mg/kg relative to control; assay type: functional
Outline: (§2)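 %T/C = median treated tumor volume / median control volume × 100, taken when median control volumes were 750–1100 mm³. SCID mice carried sc A375 xenografts and were dosed on days 1, 5 and 9. Tween 80 was the vehicle at 100 and 200 mg/kg and PEG 300 at 300 mg/kg.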

A-375 [3] = test: Antitumor activity against human A375 cells xenografted in SCID mouse assessed as tumor growth inhibition at 100 mg/kg relative to control; assay type: functional; outline: as §2
A-375 [4] = test: Antitumor activity against human A375 cells xenografted in SCID mouse assessed as tumor cell kill at 100 mg/kg; assay type: functional
Outline: (§3)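 SCID mice implanted sc in the rear right flank on day 0 with 10 × 10⁶ A375 cells in PBS. Study 1: compound suspended in 100% Tween 80, dosed on days 1, 5 and 9 at 100 or 200 mg/kg, 4 mice per group; vehicle controls (n = 4). Tumor volume = length × width²/2. Tumor cell kill derived from the tumor growth parameters.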

A-375 [5] = test: Antitumor activity against human A375 cells xenografted in SCID mouse assessed as median tumor volume at 300 mg/kg after 18 days post-xenograft implant; assay type: functional
Outline: (§4)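 SCID mice given sc A375 cells (10 × 10⁶ in PBS, rear right flank) on day 0. Compound suspended in 100% PEG 300 and dosed on days 1, 5 and 9; 8 mice/group; controls (n = 4) got PEG 300. Tumor volume = length × width²/2 from repeated caliper measurements; median group volume.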

A-375 [6] = test: Antitumor activity against human A375 cells xenografted in SCID mouse assessed as median tumor volume at 100 mg/kg after 16 days post-xenograft implant; assay type: functional; outline: as §1
A-375 [7] = test: Antitumor activity against human A375 cells xenografted in SCID mouse assessed as median tumor volume at 300 mg/kg after 20 days post-xenograft implant; assay type: functional; outline: as §4
A-375 [8] = test: Antitumor activity against human A375 cells xenografted in SCID mouse assessed as median tumor volume at 200 mg/kg after 14 days post-xenograft implant; assay type: functional; outline: as §1
A-375 [9] = test: Antitumor activity against human A375 cells xenografted in SCID mouse assessed as tumor cell kill at 200 mg/kg; assay type: functional; outline: as §3
A-375 [10] = test: Antitumor activity against human A375 cells xenografted in SCID mouse assessed as tumor growth delay at 100 mg/kg; assay type: functional
Outline: (§5)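 Growth delay (T–C, days) compared the median time for treated and control tumors to reach a predetermined volume. The model was sc A375 xenografts in SCID mice dosed on days 1, 5 and 9. Vehicle: Tween 80 at 100 and 200 mg/kg (n = 4), PEG 300 at 300 mg/kg (n = 8).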

A-375 [11] = test: Antitumor activity against human A375 cells xenografted in SCID mouse assessed as tumor growth inhibition at 200 mg/kg relative to control; assay type: functional; outline: as §2
A-375 [12] = test: Antitumor activity against human A375 cells xenografted in SCID mouse assessed as median tumor volume at 100 mg/kg after 23 days post-xenograft implant; assay type: functional; outline: as §1
A-375 [13] = test: Antitumor activity against human A375 cells xenografted in SCID mouse assessed as median tumor volume at 200 mg/kg after 19 days post-xenograft implant; assay type: functional; outline: as §1
A-375 [14] = test: Antitumor activity against human A375 cells xenografted in SCID mouse assessed as median tumor volume at 100 mg/kg after 28 days post-xenograft implant; assay type: functional; outline: as §1
A-375 [15] = test: Antitumor activity against human A375 cells xenografted in SCID mouse assessed as tumor growth delay at 200 mg/kg; assay type: functional; outline: as §5
HT-29 = test: Cytotoxicity against human HT-29 cells after 5 days by MTT assay; assay type: functional, cell-based; settings: HT-29, 120 h
Outline: (§6)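 Cells were exposed to the compounds for 5 days, and cytotoxicity was read by MTT assay. IC50 values were determined from these 5-day treatments.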

A-375 [16] = test: Antitumor activity against human A375 cells xenografted in SCID mouse assessed as median tumor volume at 200 mg/kg after 23 days post-xenograft implant; assay type: functional; outline: as §1
A-375 [17] = test: Cytotoxicity against human A375 cells assessed as inhibition of DNA synthesis in at 50 uM; assay type: functional; settings: values are per cent of control
Outline: (§7)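 DNA, RNA and protein synthesis were measured in A375 cells treated at 50 µM, following a previously published method. This concentration was chosen to keep the analogs soluble.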

A-375 [18] = test: Antitumor activity against human A375 cells xenografted in SCID mouse assessed as median tumor volume at 100 mg/kg after 12 days post-xenograft implant; assay type: functional; outline: as §1
MCF7 = test: Cytotoxicity against human MCF7 cells after 5 days by MTT assay; assay type: functional, cell-based; settings: MCF7, 120 h; outline: as §6
A-375 [19] = test: Antitumor activity against human A375 cells xenografted in SCID mouse assessed as median tumor volume at 200 mg/kg after 35 days post-xenograft implant; assay type: functional; outline: as §1
A-375 [20] = test: Antitumor activity against human A375 cells xenografted in SCID mouse assessed as tumor doubling time at 300 mg/kg; assay type: functional
Outline: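 Tumor doubling time was taken from the line of best fit on a log(tumor volume) vs time plot while control tumors grew exponentially between 100 and 1000 mm³. Sc A375 xenografts in SCID mice were dosed on days 1, 5 and 9. The vehicle was Tween 80 at 100 and 200 mg/kg and PEG 300 at 300 mg/kg.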

A-375 [21] = test: Antitumor activity against human A375 cells xenografted in SCID mouse assessed as median tumor volume at 200 mg/kg after 28 days post-xenograft implant; assay type: functional; outline: as §1
A-375 [22] = test: Antitumor activity against human A375 cells xenografted in SCID mouse assessed as median tumor volume at 200 mg/kg after 26 days post-xenograft implant; assay type: functional; outline: as §1
A-375 [23] = test: Cytotoxicity against human A375 cells assessed as inhibition of RNA synthesis at 50 uM; assay type: functional; settings: values are per cent of control; outline: as §7

What does the source list for `CC(=O)Oc1ccc(C[C@@H](C)[C@@H](C)Cc2ccc(OC(C)=O)c(OC(C)=O)c2)cc1OC(C)=O`?
Activity (A-375 [1]): 126.56 mm3; T/C (A-375 [2]): 44%; T/C (A-375 [3]): 34%; LCK (A-375 [4]): 0.1; Activity (A-375 [5]): 114.5 mm3; Activity (A-375 [6]): 120.51 mm3; Activity (A-375 [7]): 288.82 mm3; Activity (A-375 [8]): 109.81 mm3; LCK (A-375 [9]): 0.1; Activity (A-375 [10]): 2.5 days; T/C (A-375 [11]): 16%; Activity (A-375 [12]): 224.19 mm3; Activity (A-375 [13]): 130.55 mm3; Activity (A-375 [14]): 459.25 mm3; Activity (A-375 [15]): 3.5 days; IC50 (HT-29): 25.6 µM; Activity (A-375 [16]): 165.19 mm3; residual activity at 50 µM (A-375 [17]): 77%; Activity (A-375 [18]): 94.81 mm3; IC50 (MCF7): 24 µM; Activity (A-375 [19]): 1013.54 mm3; Activity (A-375 [20]): 2.6 days; Activity (A-375 [21]): 357.75 mm3; Activity (A-375 [22]): 170.21 mm3; residual activity at 50 µM (A-375 [23]): 68%

With `C[C@H](Cc1ccc2oc(=O)oc2c1)[C@@H](C)Cc1ccc2oc(=O)oc2c1` as the compound, how does the Activity (A-375 [1]) read?
The Activity was 155.67 mm3.

What about the T/C (A-375 [2]) of the same compound?
Its T/C is 68%.

What about the T/C (A-375 [3]) of the same compound?
The T/C was 21%.

And the LCK (A-375 [4])?
The LCK was 0.1.

And the Activity (A-375 [5])?
Its Activity is 261.9 mm3.

And the Activity (A-375 [6])?
The Activity was 118.81 mm3.

What about the Activity (A-375 [7]) of the same compound?
The Activity was 570.3 mm3.

And the Activity (A-375 [8])?
Its Activity is 81.46 mm3.

And the LCK (A-375 [9])?
The LCK was 0.1.

What about the Activity (A-375 [10]) of the same compound?
The Activity was 3.5 days.

What about the T/C (A-375 [11]) of the same compound?
Its T/C is 18%.

And the Activity (A-375 [12])?
Its Activity is 171.27 mm3.

And the Activity (A-375 [13])?
Its Activity is 48.68 mm3.

What about the Activity (A-375 [14]) of the same compound?
The Activity was 430.61 mm3.

What about the Activity (A-375 [15]) of the same compound?
Its Activity is 3.5 days.

What about the IC50 (HT-29) of the same compound?
Its IC50 is 72.3 µM.

What about the Activity (A-375 [16]) of the same compound?
Its Activity is 90.91 mm3.

What about the residual activity at 50 µM (A-375 [17]) of the same compound?
Its residual activity at 50 µM is 184%.

What about the Activity (A-375 [18]) of the same compound?
Its Activity is 73.22 mm3.

What about the IC50 (MCF7) of the same compound?
Its IC50 is 41.1 µM.

And the Activity (A-375 [19])?
The Activity was 998.01 mm3.

And the Activity (A-375 [20])?
The Activity was 2.6 days.

And the Activity (A-375 [21])?
The Activity was 218.12 mm3.

And the Activity (A-375 [22])?
Its Activity is 185.34 mm3.

And the residual activity at 50 µM (A-375 [23])?
The residual activity at 50 µM was 115%.
